Ten molecules from ChEMBL document CHEMBL1153712, “Design, synthesis and bioactivity of catechin/epicatechin and 2-azetidinone derived chimeric molecules” (2009) can be followed below.

Activity calls are given as the source filed them. The calls are words filed in the database; no cut-off is given here.

One experiment has as its system Escherichia coli. The experiment in a line: Antibacterial activity against Escherichia coli at 1 mmol after 48 hrs by disk diffusion assay. It counts as functional. In a few lines:
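Disc diffusion on agar. A colony was grown in nutrient broth for 2.5 h and spread over dried plates. Sterile 6 mm paper discs carried 1 mmol of compound. Plates were held at 37 °C and read at 48 h for inhibition-zone diameter. Controls were ampicillin (standard) and a DMSO-only disc.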

Experiment [1] has as its target T1, Ribonuclease pancreatic (Bos taurus) (UniProt P61823).
T1 sequence (whole entry): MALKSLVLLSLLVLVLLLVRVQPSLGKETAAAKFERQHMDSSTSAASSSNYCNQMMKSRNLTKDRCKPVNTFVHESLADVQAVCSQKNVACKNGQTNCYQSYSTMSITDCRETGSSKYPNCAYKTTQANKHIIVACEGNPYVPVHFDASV
Kind of experiment: Inhibition of bovine pancreatic RNase A assessed as degradation of 18s rRNA after 1 hr by agarose gel based assay. The essentials:
(§1)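 Qualitative agarose-gel assay. RNase A was preincubated with compounds for 1 h at 37 °C. RNA substrate was then added and digested for 15 minutes. Samples were mixed with 40% sucrose and 0.25% bromophenol blue in 1× TAE and run on a 1.1% agarose gel. Degradation of 28S and 18S rRNA bands was scored.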

Experiment [2] concerns the target T1, Ribonuclease pancreatic (Bos taurus). The experiment in a line: Inhibition of bovine pancreatic RNase A assessed as degradation of 28s rRNA after 1 hr by agarose gel based assay. In a few lines: as §1

With `COc1ccc([C@@H]2[C@H](CCN=[N+]=[N-])C(=O)N2c2ccccc2)cc1`, the result with Escherichia coli was inactive.
Turning to `COc1ccc([C@@H]2[C@H](CCO)C(=O)N2c2ccccc2)cc1`, the result in the experiment on Escherichia coli was inactive.
The same measure, in the same setting: then `O=C1[C@@H](CCO)[C@@H](c2ccccc2)N1c1ccccc1`, with “inactive”.
`Oc1cc(O)c2c(c1)O[C@H](c1ccc(O)c(O)c1)[C@@H](O)C2`: the “Inhibition (qualitative, active/not active)” value in experiment [1] is “inactive”.
`Oc1cc(O)c2c(c1)O[C@H](c1ccc(O)c(O)c1)[C@H](O)C2`: in experiment [1], the “Inhibition (qualitative, active/not active)” value was “inactive”.
As for `[N-]=[N+]=NCC[C@@H]1C(=O)N(c2ccccc2)[C@@H]1c1ccccc1`, in the experiment with Escherichia coli, the outcome was inactive.
As to `O=C1[C@@H](CCn2cc(CO[C@H]3Cc4c(O)cc(O)cc4O[C@@H]3c3ccc(O)c(O)c3)nn2)[C@@H](c2ccccc2)N1c1ccccc1` (mixture of isomers), the “diameter of the inhibition zone (DIZ)” value in the experiment with Escherichia coli came out at 9 mm. Also, the “Inhibition (qualitative, active/not active)” value in experiment [1] was “Active”. In addition, in experiment [2], the inhibition entry was “inactive”.
Take `O=C1[C@@H](CCn2cc(CO[C@@H]3Cc4c(O)cc(O)cc4O[C@@H]3c3ccc(O)c(O)c3)nn2)[C@@H](c2ccccc2)N1c1ccccc1` (mixture of isomers): the “diameter of the inhibition zone (DIZ)” value in the experiment with Escherichia coli was determined as 9 mm. Further, the “Inhibition (qualitative, active/not active)” value in experiment [1] was “Active”. The inhibition entry in experiment [2] was “inactive”.
With `COc1ccc([C@@H]2[C@H](CCn3cc(CO[C@H]4Cc5c(O)cc(O)cc5O[C@@H]4c4ccc(O)c(O)c4)nn3)C(=O)N2c2ccccc2)cc1` (mixture of isomers), the “diameter of the inhibition zone (DIZ)” value in the experiment with Escherichia coli was 6 mm. Further, in experiment [1], the “Inhibition (qualitative, active/not active)” value is “Active”. Moreover, the inhibition result in experiment [2] was “inactive”.
For `COc1ccc([C@@H]2[C@H](CCn3cc(CO[C@@H]4Cc5c(O)cc(O)cc5O[C@@H]4c4ccc(O)c(O)c4)nn3)C(=O)N2c2ccccc2)cc1` (mixture of isomers), in the experiment on Escherichia coli, the “diameter of the inhibition zone (DIZ)” value was found to be 6 mm. Further, the “Inhibition (qualitative, active/not active)” value in experiment [1] was “Active”. Further, the inhibition entry in experiment [2] is “inactive”.
